This note sets out measurements from ChEMBL document CHEMBL5154905, “Reversible Monoacylglycerol Lipase Inhibitors: Discovery of a New Class of Benzylpiperidine Derivatives” (J Med Chem, 2022).

By IC50 is commonly meant the point on the concentration scale where inhibition reaches its midpoint. Broadly, the solubility is how much of the substance goes into solution per volume. Lower therefore signals a poorly soluble substance.

Activity calls are given as the source filed them. The calls are words filed in the database; no cut-off is given here.

Data set [1] has as its system PDAC-3. The data set can be described thus: Induction of apoptosis in human PDAC-3 cells at IC50 measured after 72 hrs by Annexin-V/FITC staining based assay. The format is functional, cell-based. An outline of the steps: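 Fixed with paraformaldehyde, stained with annexin V/FITC in HEPES-buffered saline (pH 7.4) with 2.5 mM CaCl2. Fluorescence read at ex 485/em 535 nm and normalised to cell number from crystal violet staining (595 nm). Triplicate measurements, expressed relative to untreated control.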

The subject of data set [2] is PDAC-3. Nature of the data set: Synergistic antiproliferative activity against human PDAC-3 cells assessed as increase in ENT1 expression at 5 times IC50 incubated for 24 hrs in presence of gemcitabine by qRT-PCR analysis. The format is functional, cell-based.
For data set [3], the system named is PDAC-3. The data set can be described thus: Induction of apoptosis in human PDAC-3 cells assessed as increase in caspase-3 level at IC50 measured after 72 hrs by immunoassay. The format is functional, cell-based. The gist of the method:
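Cell extracts assayed with a human active caspase-3 ELISA; absorbance 450 nm minus 540 nm. Quantified against a recombinant human caspase-3 standard curve. Triplicate measurements, expressed relative to untreated cells.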

Data set [4] deals with PDAC-3. The data set can be described thus: Induction of apoptosis in human PDAC-3 cells assessed as reduction in Bcl-2 […] expression at 5 times IC50 incubated for 24 hrs by qRT-PCR analysis. The format is functional, cell-based. On the technique in general: Real-time PCR tracks product formation cycle by cycle.
The nature of data set [5]: Cytotoxicity against human hTERT-HPNE cells assessed as cell growth inhibition incubated for 72 hrs by sulforhodamine B assay. The format is toxicity, cell-based. The gist of the method:
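SRB growth-inhibition assay. Cells were seeded at 5000 per well and treated after 24 h, once a monolayer had formed, with MAGL inhibitors (0.1–50 μM) for 72 h. Cells were then fixed with trichloroacetic acid at 4 °C and stained with SRB. Bound dye was dissolved in Tris base and read at 490 and 540 nm. IC50 came from curve fitting.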

Data set [6] can be described thus: Stability of the compound in PBS buffer at pH 7.4 at 500 uM measured up to 24 hrs by UV/LC-MS analysis. The format is physicochemical. The note with it: pH 7.4, 24 h.
Data set [7] is described as follows: Induction of apoptosis in human PDAC-2 cells assessed as fold change in apoptotic rate at IC50 measured after 72 hrs by Annexin-V/FITC staining based assay relative to control. The format is functional. An outline of the steps: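 Then paraformaldehyde-fixed and stained with annexin V/FITC in HEPES/NaCl/CaCl2 buffer, pH 7.4. Fluorescence read at ex 485/em 535 nm, normalised to cell number by crystal violet (595 nm). Expressed relative to untreated control (=1). Triplicate, mean ± SEM.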

Data set [8] can be described thus: Stability of the compound in pooled human plasma at 3 mM measured up to 24 hrs by UV/LC-MS assay. The format is ADME, cell-free. The conditions noted are these: read-out: Stability.
Data set [9] can be described thus: Aqueous solubility of compound at 1 mg/ml incubated for 24 hrs by LC-MS/MS analysis. The format is physicochemical. The conditions noted are these: buffer.
Data set [10] in a line: Stability of the compound in MeOH solution at 500 uM measured up to 24 hrs by UV/LC-MS analysis. The format is physicochemical.
Data set [11] in a line: Apparent permeability of the compound in PBS buffer pH 7.4 assessed as membrane retention at 0.5 mM incubated for 5 hrs by PAMPA based UV/LC-MS analysis. The note with it: pH 7.4, 5 h, 500 µM. The format is ADME.
Data set [12] relates to PDAC-3. The data set can be described thus: Antimigratory activity against human PDAC-3 cells assessed as reduction in MMP9 expression at 5 times IC50 incubated for 24 hrs by qRT-PCR analysis. The format is functional, cell-based.
Data set [13] deals with T1, Fatty-acid amide hydrolase 1 (Mus musculus) (UniProt O08914).
T1 sequence (whole entry): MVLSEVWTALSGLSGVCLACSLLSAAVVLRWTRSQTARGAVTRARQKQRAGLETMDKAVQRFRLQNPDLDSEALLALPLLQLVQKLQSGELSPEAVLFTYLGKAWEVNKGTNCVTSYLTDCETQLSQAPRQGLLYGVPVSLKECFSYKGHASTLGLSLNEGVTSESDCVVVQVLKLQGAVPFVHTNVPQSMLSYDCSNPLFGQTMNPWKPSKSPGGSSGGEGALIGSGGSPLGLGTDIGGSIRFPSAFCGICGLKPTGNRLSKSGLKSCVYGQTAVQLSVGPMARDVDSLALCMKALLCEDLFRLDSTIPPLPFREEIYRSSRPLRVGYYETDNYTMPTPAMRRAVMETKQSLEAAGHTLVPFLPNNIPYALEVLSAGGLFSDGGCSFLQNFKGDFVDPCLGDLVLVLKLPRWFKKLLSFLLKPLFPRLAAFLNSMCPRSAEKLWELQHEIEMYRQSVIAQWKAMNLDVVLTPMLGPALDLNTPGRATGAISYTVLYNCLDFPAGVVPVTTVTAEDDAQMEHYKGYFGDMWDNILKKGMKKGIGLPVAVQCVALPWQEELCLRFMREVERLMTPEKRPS
The data set can be described thus: Inhibition of FAAH in mouse brain membrane at 10 uM using TAMRA-FP serine hydrolase probe as substrate preincubated for 25 mins followed by substrate addition and measured after 25 mins SDS-PAGE analysis. The conditions noted are these: time 50.0 min. The format is cell membranes. The gist of the method: (§1)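 Mouse half-brain membrane fraction (800g supernatants spun at 16000g, 4 °C; pellet in 50 mM Tris-HCl pH 7.4), diluted to 4 mg/mL in PBS. Preincubated 25 min at 25 °C with test agent (10 μM final) or DMSO, then TAMRA-FP (125 nM final) 25 min at 25 °C. Stopped in Laemmli buffer at 90 °C, run on 12% SDS-PAGE, in-gel fluorescence read. Coomassie confirmed loading. Three independent experiments.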

The test system of data set [14] is PDAC-3. The data set can be described thus: Antiproliferative activity against human PDAC-3 cells assessed as cell growth inhibition incubated for 72 hrs by sulforhodamine B assay. The format is functional, cell-based. An outline of the steps: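 Primary PDAC3 culture in RPMI-1640 with 10% newborn calf serum, penicillin/streptomycin, 37 °C, 5% CO2. Seeded 5000 cells/well; after 24 h exposed 72 h to MAGL inhibitor (0.1–50 μM, DMSO stock diluted in medium).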
A general note: In SRB staining, fixed cells bind dye roughly in proportion to their protein.

In data set [15] the target is T2, Lysophosphatidylserine lipase ABHD12 (Mus musculus) (UniProt Q99LR1).
T2 sequence (whole entry): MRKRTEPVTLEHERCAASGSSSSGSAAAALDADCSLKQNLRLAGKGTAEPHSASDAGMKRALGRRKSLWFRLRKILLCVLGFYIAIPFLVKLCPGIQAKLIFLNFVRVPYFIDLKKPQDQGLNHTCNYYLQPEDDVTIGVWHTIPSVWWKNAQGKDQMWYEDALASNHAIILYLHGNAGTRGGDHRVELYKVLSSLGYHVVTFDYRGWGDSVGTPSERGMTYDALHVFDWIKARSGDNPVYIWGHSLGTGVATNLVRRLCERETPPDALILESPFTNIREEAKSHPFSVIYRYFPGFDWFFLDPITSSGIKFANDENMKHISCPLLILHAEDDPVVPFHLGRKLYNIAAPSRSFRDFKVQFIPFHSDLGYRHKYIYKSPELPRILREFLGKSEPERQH
The data set can be described thus: Inhibition of ABHD12 in mouse brain membrane at 10 uM using TAMRA-FP serine hydrolase probe as substrate preincubated for 25 mins followed by substrate addition and measured after 25 mins SDS-PAGE analysis. The format is cell membranes. The note with it: time 50.0 min. The gist of the method:
as §1

Data set [16] addresses T3, Monoacylglycerol lipase ABHD6 (Mus musculus) (UniProt Q8R2Y0).
T3 sequence (whole entry): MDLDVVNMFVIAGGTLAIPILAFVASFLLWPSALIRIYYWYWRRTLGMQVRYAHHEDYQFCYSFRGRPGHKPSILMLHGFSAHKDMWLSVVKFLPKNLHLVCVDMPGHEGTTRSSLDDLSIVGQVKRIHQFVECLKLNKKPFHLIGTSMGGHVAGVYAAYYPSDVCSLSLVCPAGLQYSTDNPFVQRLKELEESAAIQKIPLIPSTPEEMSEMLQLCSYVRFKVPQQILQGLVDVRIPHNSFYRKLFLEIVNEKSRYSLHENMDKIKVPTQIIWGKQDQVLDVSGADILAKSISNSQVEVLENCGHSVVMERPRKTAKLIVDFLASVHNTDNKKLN
The data set can be described thus: Inhibition of ABHD6 in mouse brain membrane at 10 uM using TAMRA-FP serine hydrolase probe as substrate preincubated for 25 mins followed by substrate addition and measured after 25 mins SDS-PAGE analysis. The conditions noted are these: time 50.0 min. The format is cell membranes. The gist of the method:
as §1

Take `O=C(c1cc(O)ccc1F)N1CCC(Cc2cccc(Oc3cc(C(F)(F)F)ccn3)c2)CC1`: the outcome with PDAC-3 [1], in the data set with PDAC-3 [2], in the data set with PDAC-3 [3], with PDAC-3 [4] and with PDAC-3 [12] was Active. In [5], the IC50 at 72 h is over 20 µM. Further, the Stability in data set [6] and in [10] was over 24 h each time. For the same molecule, in data set [7], the “fold change (FC)” value was determined as 4. Moreover, the half-life at 3000 µM in [8] was over 24 h. Moreover, the logS0 in [9] is listed as under -8.676. Besides, in data set [9], the solubility is under 1 ng/mL. In addition, in [11], the R% is recorded as 38.9%.

As to `Nc1ccn([C@@H]2O[C@H](CO)[C@@H](O)C2(F)F)c(=O)n1`, the result in the data set with PDAC-3 [1] and in the data set on PDAC-3 [3] was Active.

Turning to `NC(=O)c1cccc(-c2cccc(OC(=O)NC3CCCCC3)c2)c1`, the inhibition entry in [13] is “Active”.

In [6], `O=C(c1ccc(Sc2cccc(C(F)(F)F)c2)cc1)C1CCN(C(=O)c2cc(O)ccc2F)CC1` displayed a Stability of over 24 h. The half-life at 3000 µM in [8] was over 24 h. In data set [9], the logS0 is listed as under -8.702 and the solubility is under 1 ng/mL. For the same molecule, the Stability in data set [10] was over 24 h. For the same molecule, the R% in data set [11] is 52.6%.

As for `O=C(Oc1ccc([N+](=O)[O-])cc1)N1CCC(C(O)(c2ccc3c(c2)OCO3)c2ccc3c(c2)OCO3)CC1`, the outcome in the data set on PDAC-3 [1], with PDAC-3 [3] and in the data set on PDAC-3 [14] was Active.

On to `CCCCCCCCCCC[C@@H](C[C@@H]1OC(=O)[C@H]1CCCCCC)OC(=O)[C@H](CC(C)C)NC=O`, for which the inhibition entry in data set [15] and in [16] was “Active” each time.

As to `CN(Cc1cccc(-c2ccncc2)c1)C(=O)Oc1ccc(-c2ccc(C(N)=O)cc2)cc1`, in data set [16], the inhibition entry was “Active”.

Regarding `O=C(OC(C(F)(F)F)C(F)(F)F)N1CCN(Cc2ccc(C(F)(F)F)cc2N2CCCC2)CC1`, the outcome in the data set on PDAC-3 [1], with PDAC-3 [3] and with PDAC-3 [14] was Active.
